Sampled rows, rich in hits. Any-hit rate of the full collection: about 4.3%.
SR-BI uptake up: activators of SR-BI mediated DiI-HDL uptake, primary screen, ldlA[mSR-BI] CHO cells, DiI fluorescence | 3 h; 100 = double the neutral-control signal | activation, % at 12.5 µM | 320,000 tested, 0.096% active | AID 504775, 2011;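 active = mean replicate activation of at least 60% and every replicate at or above 60%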
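Test system: SR-BI-overexpressing, LDLR-lacking CHO cells. Measured by: DiI fluorescence, bottom read. Medium: Ham's F12 with 0.5% BSA, HEPES 25 mM, pH 7.4. Timing: 3 h uptake period with compound, 37 °C.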
Lipid droplet: inhibitors of hepatocyte lipid droplet formation, primary screen, imaging, high-throughput imaging, BODIPY stain; AML12 mouse hepatocytes, oleate lipid droplets; inhibition, % at 6.5 µM; 240,000 tested, 0.4% active; AID 1656, 2009;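 active = lipid droplet intensity inhibited by at least 50%, with more than 500 cells counted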
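Technique: fluorescence imaging, 20x objective, two fields per well / Assay system: AML12 hepatocytes (mouse) / Measure: % inhibition of lipid droplet signal / Doses: 6.5 µM single-point dosing / Incubation: overnight exposure / Reagent: 100 µM oleic acid challenge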
SR-BI HDL uptake: inhibitors of SR-BI mediated HDL lipid uptake, primary screen, ldlA[mSR-BI] cells, fluorescence, single point | Scavenger receptor class B member 1 (Mus musculus), Q61009 | ldlA[mSR-BI] CHO cells, DiI-HDL uptake fluorescence, 3 h | inhibition, % at 12.5 µM | 320,000 tested, 0.96% active | AID 488896, 2010;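 active = mean replicate inhibition of at least 70% and a set share of replicates each scoring 70 or more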
Yeast superoxide: reduction of superoxide in aged yeast, primary screen, HTS | S. cerevisiae aged cells, superoxide DHE fluorescence; active compounds read low | superoxide response (% of plate mean), % at 10 µM | 330,000 tested, 0.18% active | AID 2690, 2010;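 active = superoxide response under a set limit, about three screen SD below normal, cut at about 65% in these data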;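 also: yeast aged for seven days with compound at 30 °C before DHE staining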
AHR act: AHR activators, primary screen, cell-based, luminescence, luciferase reporter, human. AID 2796, 2010. activation, % at 5 µM. 320,000 tested, 2.5% active. Aryl hydrocarbon receptor (Homo sapiens), P35869. AHR-responsive luciferase reporter cells; in the data active = activation above about 47%
Target sequence (P35869 whole entry, looked up): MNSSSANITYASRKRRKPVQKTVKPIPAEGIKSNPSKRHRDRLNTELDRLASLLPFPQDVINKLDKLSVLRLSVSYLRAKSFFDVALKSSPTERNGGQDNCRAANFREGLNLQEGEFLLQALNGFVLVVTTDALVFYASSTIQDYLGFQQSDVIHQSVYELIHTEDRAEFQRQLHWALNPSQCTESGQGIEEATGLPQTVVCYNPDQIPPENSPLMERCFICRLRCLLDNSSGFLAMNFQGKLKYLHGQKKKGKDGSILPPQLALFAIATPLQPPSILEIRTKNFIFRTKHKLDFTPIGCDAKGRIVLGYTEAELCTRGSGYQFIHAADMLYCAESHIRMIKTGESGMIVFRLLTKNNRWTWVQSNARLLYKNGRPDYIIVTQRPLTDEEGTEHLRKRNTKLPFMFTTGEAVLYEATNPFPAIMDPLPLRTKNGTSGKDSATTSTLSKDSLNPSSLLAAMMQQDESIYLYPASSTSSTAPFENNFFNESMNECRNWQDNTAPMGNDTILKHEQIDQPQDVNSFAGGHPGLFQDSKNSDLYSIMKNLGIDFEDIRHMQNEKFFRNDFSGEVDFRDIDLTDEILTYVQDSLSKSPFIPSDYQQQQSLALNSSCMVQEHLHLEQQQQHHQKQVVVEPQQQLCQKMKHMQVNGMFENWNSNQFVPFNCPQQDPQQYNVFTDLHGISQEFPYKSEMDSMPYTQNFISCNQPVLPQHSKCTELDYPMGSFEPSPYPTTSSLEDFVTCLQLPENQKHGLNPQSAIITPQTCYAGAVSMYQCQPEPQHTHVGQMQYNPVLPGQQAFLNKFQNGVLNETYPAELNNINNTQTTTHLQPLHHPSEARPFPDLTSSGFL
SMARCA2 act: SMARCA2 (BRM) function activators, primary screen, cell-based, luminescence, high throughput. MG213 cells, MMTV-luciferase reporter, dexamethasone, overnight. activation, % at 9.1 µM. 370,000 tested, 1% active; in the data active = activation above about 7.8%
A number is an active result; - = inactive; . = no result given.

SMILES	SR-BI uptake up	Lipid droplet	SR-BI HDL uptake	Yeast superoxide	AHR act	SMARCA2 act
CN1C(=O)c2cc(NS(=O)(=O)c3ccc(F)cc3)ccc2OC[C@H]2O[C@@H](CC(=O)NCC(F)(F)F)CC[C@@H]21	.	.	.	.	.	-
COc1ccccc1/C=C/C(=O)OCC(=O)NC1CCCCCCC1	-	.	-	-	-	-
Cc1cc(C)nc(SCC(=O)OC(C)C(=O)Nc2ccccc2)n1 (configuration not stated)	62.1	-	-	-	-	-
Clc1ccc(-c2nc(-c3ccccn3)no2)cc1Cl	-	.	-	-	72.2	-
O=[N+]([O-])c1ccc(-c2ccc(S(=O)(=O)N3CCOCC3)cc2)cc1	-	-	80	-	-	-
COc1ccc(C2OCC(C)(C)CO2)cc1OC	76.8	.	-	.	.	-
CCOC(=O)C1=Nc2ccccc2C1=[N+]=[N-]	-	-	-	-	66	-
COc1ccc(OC)c(CN2C(=O)CCCC2(C)c2nnnn2C2CCCC2)c1 (configuration not stated)	.	.	.	.	.	-
COc1ccccc1-n1c(=O)oc2ccc(Cl)cc2c1=O	-	-	-	-	68.2	-
O=C(CSc1nnc(-c2ccccn2)n1-c1ccc(Cl)cc1)Nc1ccc(S(=O)(=O)Nc2nccs2)cc1	.	.	.	.	.	-
CN(C)c1ccc(N=Cc2nc(-c3ccccc3)oc2OC(=O)c2ccccc2)cc1	-	-	-	-	49	-
CCNC(=O)N(C)[C@H]1C[C@H]2c3[nH]c4cccc(-c5ccc6c(c5)OCO6)c4c3CCN2C[C@H]1[C@H](C)O	.	.	.	.	.	-
COc1cccc(NC(=O)c2cc(-c3ccc(C)o3)nc3ccccc23)c1	-	-	77.4	-	-	-
CC(COc1ccc(Cl)cc1)CN1CCC(C(O)(c2ccccc2)c2ccccc2)CC1 (configuration not stated)	.	.	.	.	.	-
O=C(c1ccc2c(c1)OCO2)C1CCCN(Cc2cccn2-c2cccnc2)C1 (configuration not stated)	-	-	-	-	49.5	-
Nc1c(C(=O)Nc2ccccc2)sc2nc(-c3ccco3)ccc12	-	.	-	-	-	-
COc1cccc(NC(=O)C2CCN(c3cnccn3)CC2)c1	.	-	.	-	-	-
O=C(CNC(=O)c1ccccn1)N/N=C/c1ccc2c(c1)OCO2	-	-	-	-	67.7	-
CCn1cc(Br)c(C(=O)Nc2ccc(F)c(Cl)c2)n1	-	.	-	-	51.4	-
CC1CC1C(=O)N1CCC(Oc2cccnc2)CC1 (configuration not stated)	.	.	.	.	.	-
Cc1ccc(NC(=S)Nc2cccc3cnccc23)cc1C	-	-	75.0	-	-	-
COC(=O)C(C[N+](=O)[O-])C1=C(O)CC(C)(C)CC1=O (configuration not stated)	.	.	.	.	.	-
O=C(OCc1cn(Cc2ccc(Cl)cc2)nn1)N1CCOCC1	.	.	.	.	.	-
COc1ccc(-c2nc3c4ccccc4[nH]c(=O)n3n2)cc1	-	-	-	-	111.7	-
CC(C)OCCCNC(=O)c1c(N)n(/N=C/c2ccccn2)c2nc3ccccc3nc12	84	.	-	-	-	-
SMILES	SR-BI uptake up	Lipid droplet	SR-BI HDL uptake	Yeast superoxide	AHR act	SMARCA2 act
COc1ccc(-c2csc(NC(=S)NC(=O)/C=C/c3ccco3)n2)cc1OC	-	-	75.9	-	-	-
O=C(NNc1nc2cc3c(cc2s1)OCCO3)c1ccc(F)cc1	-	-	-	-	-	-
CCOc1cc(C=C(C#N)C#N)ccc1Oc1ccc([N+](=O)[O-])cn1	-	-	-	-	-	-
COC(=O)[C@]12C[C@H](CC(=O)NCc3cccs3)C(=O)N(CCC3=CCCCC3)C1=C[C@H](COCc1ccccc1)O[C@@H]2C	.	.	.	.	.	-
CCCC(=O)Nc1ccc(C(=O)Nc2ccc([N+](=O)[O-])cc2OC)cc1	-	-	77	-	-	-
O=C(CNc1ccccc1)N/N=C/c1ccc2c(c1)OCCO2	-	-	-	-	-	-
COc1ccc(-c2csc(NC(=S)NC(=O)/C=C/c3ccc(C(C)C)cc3)n2)cc1OC	-	-	75.2	-	-	-
NC(=O)c1c(N)[nH]c(C(=O)c2ccccc2)c1-c1ccccc1Cl	.	.	.	.	.	-
O=C(Nc1ccc(Cl)c(NC(=O)c2cccs2)c1)c1ccco1	-	-	-	-	75	-
O=C(CCS(=O)(=O)c1ccccc1)Nc1nc2c(s1)COc1ccccc1-2	-	.	-	-	63	-
COc1cccc(N2CCN(S(=O)(=O)c3c(C)[nH]c(C)c3C(=O)N3CCCC3)CC2)c1	-	-	-	-	-	-
Clc1cccc(Cl)c1COc1ccccc1CNn1cnnc1	-	-	-	-	59	-
O=c1c(N=Nc2ccc(O)cc2)c(-c2ccccc2)[nH]n1-c1ccc([N+](=O)[O-])cc1	-	-	107	-	-	-
N#Cc1ccc(-c2nc3ccc(Cl)cn3c2Cc2ccsc2)cc1	.	.	.	.	.	-
CN(C)C=Nc1nc2c(Br)ccc(Br)c2cc1C(=O)NCC(C)(C)C	.	.	.	.	.	-
CCOC(=O)c1cnn(-c2cc(C)c3ccccc3n2)c1N	-	.	-	-	53.3	-
Cc1cc(-c2ccccc2)nc(Cl)c1C#N	-	-	-	-	76	-
COc1ccc2c(C)cc(SCC(=O)NC3CCCC3)nc2c1	-	.	-	-	-	-
C[C@@H]1ON(C)[C@H]2C[C@H]3c4[nH]c5cccc(-c6ccccc6F)c5c4CCN3C(=O)[C@@H]12	.	.	.	.	.	-
C=CCN1CC(COCc2ccccc2)OCCS1(=O)=O (configuration not stated)	.	.	.	.	.	-
Cc1ccccc1NC(=O)[C@@H]1CC(=O)O[C@@H]1c1ccccc1	.	.	.	.	.	-
Cc1ccc(OCCCCn2ccnc2)c([N+](=O)[O-])c1	-	-	-	-	61.3	-
COc1ccc2[nH]c3c(c2c1)CCN[C@]31C(=O)N(C)c2ccc(Br)cc21	.	.	.	.	.	-
